Like-named read-outs stand apart in the source and are kept apart here. Marks after values point to notes of the source that are not given here.
Columns and labels:
[1] = tested on: bone marrow 2-HG; experiment: Bone marrow 2-HG pharmacodynamics in patients with newly diagnosed mIDH1/2 AML; type: in vivo, human; settings: after multiple doses; combined with chemotherapy
In short: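 Bone marrow aspirates from patients on oral ivosidenib or enasidenib once daily plus chemotherapy. 2-HG was quantified by LC-MS/MS using a qualified surrogate analyte method, with ¹³C₅ 2-HG as the surrogate for calibrators and QCs. LLOQ was 10 ng/mL, and BLQ values were set to LLOQ. Percentage reduction from baseline was computed using actual times relative to dosing.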

[2] = tested on: 2-HG; settings: cited from earlier work; for plasma 2-HG reduction from baseline, maximum / plasma 2-HG reduction from baseline, median: enasidenib 100 mg once daily
[3] = type: in vivo, human; settings: for time to steady-state PK based on Ctrough: continuous once-daily dosing combined with chemotherapy
In short: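 Samples were taken predose and 0.5–8 h (24 h per footnote) post-dose with once-daily dosing. AUC0-24, Cmax, tmax and Ctrough were derived using actual times, and predose BLQ values were set to 0. Accumulation ratio was C1D14/C1D1 or C1D21/C1D8 of induction. Steady state was judged from Ctrough across cycles, and consolidation data pooled both regimens (ME or ARA-C).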

[4] = tested on: plasma 2-HG; experiment: Plasma 2-HG pharmacodynamics in patients with newly diagnosed mIDH1/2 AML; type: in vivo, human; settings: for reduction of mean trough plasma 2-HG concentrations (up to): after multiple doses, combined with chemotherapy; for mean reduction in plasma 2-HG concentration: enasidenib started C1D1, by induction C1D14
In short: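 Plasma was sampled within 30 min predose and at 0.5, 2, 4, 6, 8 (and 24, per footnote) h on induction C1D1/C1D14 and consolidation C1D1; the delayed-start cohort was sampled on C1D8/C1D21. 2-HG was measured by surrogate-analyte (¹³C₅ 2-HG) LC-MS/MS, LLOQ 30 ng/mL, with BLQ set to LLOQ. AUEC0-8, AUEC0-24, BAUEC0-24 and Rtrough used actual times. C1D14 reductions were grouped by best overall response: CR; IR (CRi, CRp, MLFS, PR); NR (SD, PD).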

[5] = cited from earlier work
[6] = tested on: advanced mIDH2 hematologic malignancies; settings: cited from earlier work
[7] = tested on: IDH2-R172; settings: preclinical and in vitro data; cited from earlier work
[8] = tested on: 2-HG; settings: ivosidenib 500 mg once daily single agent, cited from earlier work
[9] = cited from earlier work; remark: listed apart in the source
[10] = tested on: CYP3A4; settings: healthy participants; cited from earlier work
[11] = tested on: mIDH1 R/R AML; settings: patients with mIDH1 R/R AML; ivosidenib 500 mg once daily; cited from earlier work
[12] = enasidenib 100 mg QD + chemotherapy, Consolidation C1D1
[13] = enasidenib 100 mg QD starting day 1 + chemotherapy, Induction C1D1
[14] = enasidenib 100 mg QD starting day 1 + chemotherapy, Induction C1D14
[15] = enasidenib 100 mg QD starting day 8 + chemotherapy, Induction C1D8
[16] = enasidenib 100 mg QD starting day 8 + chemotherapy, Induction C1D21
[17] = ivosidenib 500 mg QD + chemotherapy, Consolidation C1D1
[18] = ivosidenib 500 mg QD + chemotherapy, Induction C1D14 / induction C1D1
[19] = ivosidenib 500 mg QD + chemotherapy, Induction C1D1
[20] = ivosidenib 500 mg QD + chemotherapy, Induction C1D14

SMILES: CC(C)(O)CNc1nc(Nc2ccnc(C(F)(F)F)c2)nc(-c2cccc(C(F)(F)F)n2)n1 [Enasidenib, enasidenib]
- reduction of mean trough bone marrow 2-HG concentrations (up to) [1]: up to 99%
- plasma 2-HG reduction from baseline, maximum ([2]; IDH2-R140Q mutations): 99%
- plasma 2-HG reduction from baseline, median ([2]; IDH2-R140Q mutations): 93%
- plasma 2-HG reduction from baseline, maximum ([2]; IDH2-R172K mutations): 94%
- plasma 2-HG reduction from baseline, median ([2]; IDH2-R172K mutations): 28%
- median reduction in 2-HG concentrations from baseline ([2]; enasidenib dose of 100 mg): 90.4%
- median reduction in 2-HG concentrations from baseline ([2]; enasidenib doses of <100 mg): 92.4%
- median reduction in 2-HG concentrations from baseline ([2]; enasidenib doses of >100 mg): 93.1%
- time to steady-state PK based on Ctrough [3]: ≤ 14 days
- Racc AUC0-24 (accumulation ratio based on AUC0-24), mean (SD) [3, 12]: 7.93 (4.29); 18
- Racc Cmax (accumulation ratio based on Cmax), mean (SD) [3, 12]: 7.15 (4.59); 24
- reduction of mean trough plasma 2-HG concentrations (up to) [4]: ≤ 99%
- %BAUEC0-24 (percentage reduction of plasma 2-HG based on AUEC0-24), mean (RSD%) [4, 12]: 80.6 (25.1); 21%
- %Rtrough (percentage reduction of plasma 2-HG at the end of a dosing interval), mean (RSD%) [4, 12]: 77.1 (37.8); 21%
- Plasma 2-HG AUEC0-24, mean (RSD%) [4, 12]: 1800 (116.1); 21 ng • h/mL
- %BAUEC0-24 (percentage reduction of plasma 2-HG based on AUEC0-24), mean (RSD%) [4, 13]: 18.7 (108.0); 57%
- %Rtrough (percentage reduction of plasma 2-HG at the end of a dosing interval), mean (RSD%) [4, 13]: 37.8 (68.2); 57%
- %BAUEC0-24 (percentage reduction of plasma 2-HG based on AUEC0-24), mean (RSD%) [4, 14]: 85.0 (24.7); 45%
- %Rtrough (percentage reduction of plasma 2-HG at the end of a dosing interval), mean (RSD%) [4, 14]: 84.7 (24.6); 45%
- Plasma 2-HG AUEC0-24, mean (RSD%) [4, 14]: 2030 (134.4); 45 ng • h/mL
- %BAUEC0-24 (percentage reduction of plasma 2-HG based on AUEC0-24), mean (RSD%) [4, 15]: 73.9 (28.1); 16%
- %Rtrough (percentage reduction of plasma 2-HG at the end of a dosing interval), mean (RSD%) [4, 15]: 82.8 (18.0); 16%
- Plasma 2-HG AUEC0-24, mean (RSD%) [4, 15]: 3960 (72.5); 16 ng • h/mL
- %BAUEC0-24 (percentage reduction of plasma 2-HG based on AUEC0-24), mean (RSD%) [4, 16]: 83.1 (34.6); 15%
- %Rtrough (percentage reduction of plasma 2-HG at the end of a dosing interval), mean (RSD%) [4, 16]: 82.3 (40.5); 15%
- Plasma 2-HG AUEC0-24, mean (RSD%) [4, 16]: 1670 (130.2); 15 ng • h/mL
- mean reduction in plasma 2-HG concentration ([4]; patients with IDH2-R140 mutations (n = 41)): 89.3%
- mean reduction in plasma 2-HG concentration ([4]; patients with IDH2-R172 mutations (n = 14)): 76.9%
- arithmetic mean percentage reduction of plasma 2-HG based on BAUEC0-8 ([4]; enasidenib starting on induction C1D1, following the first enasidenib dose): 7.1%
- reduction in plasma 2-HG AUEC0-8 ([4]; enasidenib starting on induction C1D8, at C1D8): 71.6%
- median 2-HG reduction ([4]; in this study, enasidenib combined with chemotherapy): > 75%
- terminal half-life ([5]; enasidenib single agent): ≈ 137 hours
- time to steady state ([5]; enasidenib single agent): ≤ 29 days
- accumulation ([5]; once-daily administration, ref data on file): ≈ 10 fold
- ORR ([6]; all patients receiving enasidenib 100 mg once daily): 38.5%
- ORR ([6]; enasidenib 100 mg once daily, patients with IDH2-R140 mutations): 35.4%
- ORR ([6]; enasidenib 100 mg once daily, patients with IDH2-R172 mutations): 53.3%
- potency against IDH2-R172 compared with IDH2-R140 [7]: less potent

SMILES: N#Cc1ccnc(N2C(=O)CC[C@H]2C(=O)N(c2cncc(F)c2)[C@H](C(=O)NC2CC(F)(F)C2)c2ccccc2Cl)c1 [Ivosidenib, ivosidenib]
- reduction of mean trough bone marrow 2-HG concentrations (up to) [1]: up to 99%
- patients achieving a ≥90% reduction in plasma 2-HG concentrations ([8]; after multiple doses): 71%
- reduction in bone marrow 2-HG concentrations [8]: > 90%
- half-life ([9]; ivosidenib 500 mg once daily single agent, after a single dose): 93 h
- accumulation ratio ([9]; ivosidenib 500 mg once daily single agent, after multiple doses): ≈ 2 fold
- time to steady state based on observed Ctrough ([9]; ivosidenib 500 mg once daily single agent): ≤ 14 days
- ivosidenib clearance with concomitant moderate or strong CYP3A4 inhibitors ([9]; patients, phase 1 single-agent study): decreased
- AUC parameters when coadministered with itraconazole [10]: increased
- Cmax when coadministered with itraconazole [10]: unaffected
- time to steady-state PK based on Ctrough [3]: ≤ 14 days
- Racc AUC0-24 (accumulation ratio based on AUC0-24), mean (SD) [3, 17]: 1.38 (0.83); 24
- Racc Cmax (accumulation ratio based on Cmax), mean (SD) [3, 17]: 1.21 (0.69); 30
- Racc AUC0-24 (accumulation ratio based on AUC0-24), mean (SD) [3, 18]: 2.35 (1.2); 38
- Racc Cmax (accumulation ratio based on Cmax), mean (SD) [3, 18]: 1.69 (0.71); 49
- reduction of mean trough plasma 2-HG concentrations (up to) [4]: ≤ 99%
- %BAUEC0-24 (percentage reduction of plasma 2-HG based on AUEC0-24), mean (RSD%) [4, 17]: 91.0 (16.9); 28%
- %Rtrough (percentage reduction of plasma 2-HG at the end of a dosing interval), mean (RSD%) [4, 17]: 90.7 (17.2); 28%
- Plasma 2-HG AUEC0-24, mean (RSD%) [4, 17]: 1090 (39.8); 29 ng • h/mL
- %BAUEC0-24 (percentage reduction of plasma 2-HG based on AUEC0-24), mean (RSD%) [4, 19]: 53.0 (30.5); 48^b %
- %Rtrough (percentage reduction of plasma 2-HG at the end of a dosing interval), mean (RSD%) [4, 19]: 80.8 (28.1); 48^b %
- %BAUEC0-24 (percentage reduction of plasma 2-HG based on AUEC0-24), mean (RSD%) [4, 20]: 90.0 (23.8); 46%
- %Rtrough (percentage reduction of plasma 2-HG at the end of a dosing interval), mean (RSD%) [4, 20]: 89.8 (23.9); 46%
- Plasma 2-HG AUEC0-24, mean (RSD%) [4, 20]: 1120 (51.8); 47 ng • h/mL
- overall response rate (ORR) [11]: 41.6%

— publication PMC9303875 (Clinical Pharmacology in Drug Development, 2022)
